Calls of active or inactive are those of the source. No cut-off for these calls is given here.

Test [1] concerns the target T1, Pituitary adenylate cyclase-activating polypeptide type I receptor (Homo sapiens, UniProt P41586). Nature of the test: Displacement of [125I]Ac-PACAP27 from human recombinant PAC1 receptor expressed in CHO cells by gamma- counter. In kind it is cell-based. (In general: Loss of bound radioactivity is the signal in a displacement assay; it reports binding, not function.)
Target sequence in this assay (P41586 whole entry): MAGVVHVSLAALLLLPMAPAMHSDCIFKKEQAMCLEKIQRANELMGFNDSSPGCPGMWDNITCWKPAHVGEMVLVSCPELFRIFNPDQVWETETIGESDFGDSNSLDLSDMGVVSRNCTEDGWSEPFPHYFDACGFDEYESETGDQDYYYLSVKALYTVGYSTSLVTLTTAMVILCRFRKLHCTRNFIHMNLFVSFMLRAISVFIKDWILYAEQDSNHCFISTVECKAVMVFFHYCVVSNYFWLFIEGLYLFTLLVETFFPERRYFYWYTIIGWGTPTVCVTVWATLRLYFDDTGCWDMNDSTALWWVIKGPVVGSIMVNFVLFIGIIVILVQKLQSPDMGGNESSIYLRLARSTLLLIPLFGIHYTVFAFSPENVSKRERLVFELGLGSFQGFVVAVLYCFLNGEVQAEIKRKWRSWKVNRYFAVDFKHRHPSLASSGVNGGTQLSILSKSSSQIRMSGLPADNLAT

Test [2] concerns the target T1, Pituitary adenylate cyclase-activating polypeptide type I receptor. The experiment in a line: Agonist activity at human recombinant PAC1 receptor expressed in CHO cells assessed as PACAP38-induced calcium mobilization at 1 uM by FLIPR assay. Format: functional, cell-based. For orientation: A change in cytosolic calcium serves as a functional read-out for many receptors and channels.
Target sequence in this assay (P41586 whole entry): as above

Test [3] shares this target. The experiment in a line: Agonist activity at human recombinant PAC1 receptor expressed in CHO cells assessed as PACAP38-induced calcium mobilization at 1 uM by FLIPR assay relative to PACAP38. In kind it is functional, cell-based.
Target sequence in this assay (P41586 21-468 limits assumed): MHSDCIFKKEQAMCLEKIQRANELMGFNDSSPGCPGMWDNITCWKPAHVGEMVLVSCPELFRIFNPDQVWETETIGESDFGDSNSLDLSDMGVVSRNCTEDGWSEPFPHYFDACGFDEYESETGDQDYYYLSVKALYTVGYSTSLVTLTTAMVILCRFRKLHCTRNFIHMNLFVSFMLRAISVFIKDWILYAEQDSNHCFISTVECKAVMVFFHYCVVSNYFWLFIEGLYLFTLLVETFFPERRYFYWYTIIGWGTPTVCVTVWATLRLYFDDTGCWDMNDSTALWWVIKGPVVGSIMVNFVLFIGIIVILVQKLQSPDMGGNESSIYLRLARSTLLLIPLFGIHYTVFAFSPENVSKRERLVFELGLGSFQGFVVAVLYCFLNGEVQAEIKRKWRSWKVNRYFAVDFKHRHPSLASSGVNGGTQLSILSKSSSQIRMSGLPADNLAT
The target is the same in test [4]. The experiment in a line: Antagonist activity at human recombinant PAC1 receptor expressed in CHO cells assessed as reduction in PACAP38-induced calcium mobilization by FLIPR assay. Format: functional, cell-based. Conditions: read-out: pA2 (converted). The gist of the method:
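PAC1-CHO cells were loaded with fluo-4 and preincubated 15 min with antagonist at 0.1, 1 or 10 µM. PACAP38 concentration-response curves for calcium mobilization were then recorded. pA2 was estimated by Schild plot from concentration ratios; 4-10 independent assays in duplicate.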
Target sequence in this assay (P41586 whole entry): as the sequence (P41586 whole entry) above

Test [5] has the same target. The experiment in a line: Antagonist activity at human recombinant PAC1 receptor expressed in CHO cells assessed as reduction in PACAP38-induced calcium mobilization at 10 uM by FLIPR assay. In kind it is functional, cell-based. The gist of the method: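 Fluo-4-loaded CHO cells stably expressing human PAC1 were exposed for 15 min to 10^-5 M peptide before reading. They were then challenged with 10^-6 M PACAP38, and the reduction in fluorescence calcium response was recorded (ex 480/em 525 nm, 150 s).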
Target sequence in this assay (P41586 21-468 limits assumed): as the sequence (P41586 21-468 limits assumed) above

Consider `CC[C@H](C)[C@@H](C(=O)N[C@@H](Cc1ccccc1)C(=O)N[C@H](C(=O)N[C@@H](CC(=O)O)C(=O)N[C@@H](CO)C(=O)N[C@@H](Cc1ccc(O)cc1)C(=O)N[C@@H](CO)C(=O)N[C@@H](CCCNC(=N)N)C(=O)N[C@@H](Cc1ccc(O)cc1)C(=O)N[C@@H](CCCNC(=N)N)C(=O)N[C@@H](CCCCN)C(=O)N[C@@H](CCC(N)=O)C(=O)N[C@@H](CCSC)C(=O)N[C@@H](C)C(=O)N[C@H](C(=O)N[C@@H](CCCCN)C(=O)N[C@@H](CCCCN)C(=O)N[C@@H](Cc1ccc(O)cc1)C(=O)N[C@@H](CC(C)C)C(=O)N[C@@H](C)C(=O)N[C@@H](C)C(=O)N[C@H](C(=O)N[C@@H](CC(C)C)C(=O)NCC(=O)N[C@@H](CCCCN)C(=O)N[C@@H](CCCNC(=N)N)C(=O)N[C@@H](Cc1ccc(O)cc1)C(=O)N[C@@H](CCCCN)C(=O)N[C@@H](CCC(N)=O)C(=O)N[C@@H](CCCNC(=N)N)C(=O)N[C@H](C(=O)N[C@@H](CCCCN)C(=O)N[C@@H](CC(N)=O)C(=O)N[C@@H](CCCCN)C(N)=O)C(C)C)C(C)C)C(C)C)[C@@H](C)O)N(C)C(=O)CNC(=O)[C@H](CC(=O)O)NC(=O)[C@H](CO)NC(=O)[C@@H](N)Cc1cnc[nH]1`, for which, in test [1], the IC50 – broadly, the concentration needed to halve the response being measured – is 0.158 µM. Besides, in test [2], the EC50 entry is recorded as “Not Active”. Further, in test [3], the Emax result was “inactive”. For the same compound, the Kb in test [4] is 0.0525 µM.

As to `CC[C@H](C)[C@H](NC(=O)CN(C)C(=O)[C@H](CC(=O)O)NC(=O)[C@H](CO)NC(=O)[C@@H](N)Cc1cnc[nH]1)C(=O)N[C@@H](Cc1ccccc1)C(=O)N[C@H](C(=O)N[C@@H](CC(=O)O)C(=O)N[C@@H](CO)C(=O)N[C@@H](Cc1ccc(O)cc1)C(=O)N[C@@H](CO)C(=O)N[C@@H](CCCNC(=N)N)C(=O)N[C@@H](Cc1ccc(O)cc1)C(=O)N[C@@H](CCCNC(=N)N)C(=O)N[C@@H](CCCCN)C(=O)N[C@@H](CCC(N)=O)C(=O)N[C@@H](CCSC)C(=O)N[C@@H](C)C(=O)N[C@H](C(=O)N[C@@H](CCCCN)C(=O)N[C@@H](CCCCN)C(=O)N[C@@H](Cc1ccc(O)cc1)C(=O)N[C@@H](CC(C)C)C(=O)N[C@@H](C)C(=O)N[C@@H](C)C(=O)N[C@H](C(=O)N[C@@H](CC(C)C)C(=O)NCC(=O)N[C@@H](CCCCN)C(=O)N[C@@H](CCCNC(=N)N)C(=O)N[C@@H](Cc1ccc(O)cc1)C(=O)N[C@@H](CCCCN)C(=O)N[C@@H](CCC(N)=O)C(=O)N[C@@H](CCCNC(=N)N)C(=O)N[C@H](C(=O)N[C@@H](CCCCN)C(=O)N[C@@H](CC(N)=O)C(=O)N[C@@H](CCCCN)C(N)=O)C(C)C)C(C)C)C(C)C)[C@@H](C)O`, the IC50 in test [1] is 0.097 µM. For the same compound, the EC50 result in test [2] is given as “Not Active”. Besides, the Emax result in test [3] is “inactive”. In addition, the Kb in test [4] was 0.00407 µM.

As to `CSCC[C@H](NC(=O)[C@H](CCC(N)=O)NC(=O)[C@H](CCCCN)NC(=O)[C@H](CCCNC(=N)N)NC(=O)[C@H](Cc1ccc(O)cc1)NC(=O)[C@H](CCCNC(=N)N)NC(=O)[C@H](CO)NC(=O)[C@H](Cc1ccc(O)cc1)NC(=O)[C@H](CO)NC(=O)[C@H](CC(=O)O)NC(=O)[C@@H](NC(=O)[C@@H](N)Cc1ccccc1)[C@@H](C)O)C(=O)N[C@@H](C)C(=O)N[C@H](C(=O)N[C@@H](CCCCN)C(=O)N[C@@H](CCCCN)C(=O)N[C@@H](Cc1ccc(O)cc1)C(=O)N[C@@H](CC(C)C)C(=O)N[C@@H](C)C(=O)N[C@@H](C)C(=O)N[C@H](C(=O)N[C@@H](CC(C)C)C(=O)NCC(=O)N[C@@H](CCCCN)C(=O)N[C@@H](CCCNC(=N)N)C(=O)N[C@@H](Cc1ccc(O)cc1)C(=O)N[C@@H](CCCCN)C(=O)N[C@@H](CCC(N)=O)C(=O)N[C@@H](CCCNC(=N)N)C(=O)N[C@H](C(=O)N[C@@H](CCCCN)C(=O)N[C@@H](CC(N)=O)C(=O)N[C@@H](CCCCN)C(N)=O)C(C)C)C(C)C)C(C)C`, the IC50 in test [1] was determined as 0.0567 µM. Further, in test [2], the EC50 result is “Not Active”. The Emax entry in test [3] was “inactive”. Moreover, the Kb in test [4] was 0.011 µM.

For `CC[C@H](C)[C@H](NC(=O)CN(C)C(=O)[C@H](CC(=O)O)NC(=O)[C@H](CO)NC(=O)[C@@H](N)Cc1cnc[nH]1)C(=O)N[C@@H](Cc1ccccc1)C(=O)N[C@H](C(=O)N[C@@H](CC(=O)O)C(=O)N[C@@H](CO)C(=O)N[C@@H](Cc1ccc(O)cc1)C(=O)N[C@@H](CO)C(=O)N[C@@H](CCCNC(=N)N)C(=O)N[C@@H](Cc1ccc(O)cc1)C(=O)N[C@@H](CCCNC(=N)N)C(=O)N[C@@H](CCCCN)C(=O)N[C@@H](CCC(N)=O)C(=O)N[C@@H](CCSC)C(=O)N[C@@H](C)C(=O)N[C@H](C(=O)N[C@@H](CCCCN)C(=O)N[C@@H](CCCCN)C(=O)N[C@@H](Cc1ccc(O)cc1)C(=O)N[C@@H](CC(C)C)C(=O)N[C@@H](C)C(=O)N[C@@H](C)C(=O)N[C@H](C(=O)N[C@@H](CC(C)C)C(N)=O)C(C)C)C(C)C)[C@@H](C)O`, the IC50 in test [1] turned out to be 0.308 µM. In test [2], the EC50 entry was “Not Active”. In test [3], the Emax result was “inactive”. Besides, in test [5], the result was inactive.

Source of the values: ChEMBL document CHEMBL1138520, “Molecular and conformational determinants of pituitary adenylate cyclase-activating polypeptide (PACAP) for activation of the PAC1 receptor” (J Med Chem, 2009).
